Data taken from ChEMBL document CHEMBL3414559, “Novel C-4 heteroaryl 13-cis-retinamide Mnk/AR degrading agents inhibit cell proliferation and migration and induce apoptosis in human breast and prostate cancer cells and suppress growth of MDA-MB-231 human breast and CWR22Rv1 human prostate tumor xenografts in mice” (J Med Chem, 2015).
Blank lines part the entries; values can stand above or below the compound they belong to. Calls of active or inactive are those of the source. The rule behind the calls is not given here.

Tests used:
[1] = system: MCF7; assay: Growth inhibition of human MCF7 cells by MTT assay; format: functional
How it was run: (§1)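 Cells grown in RPMI 1640 with 10% FBS, plated at 2500 cells/well, treated across a dose range; growth read by MTT. GI50 taken from dose–response curves by nonlinear regression, at least three independent experiments.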

[2] = system: MDA-MB-231; assay: Growth inhibition of human MDA-MB-231 cells by MTT assay; format: functional; how it was run: as §1
[3] = system: MDA-MB-468; assay: Growth inhibition of human MDA-MB-468 cells by MTT assay; format: functional; how it was run: as §1
[4] = Growth inhibition of human SKBR3 cells by MTT assay; format: functional; conditions: SK-BR-3; how it was run: as §1
[5] = system: LNCaP; assay: Growth inhibition of human LNCAP cells by MTT assay; format: functional; how it was run: as §1
[6] = Growth inhibition of human CWR22Rv1 cells by MTT assay; format: functional, CWR22R; conditions: 22Rv1; how it was run: as §1
[7] = Growth inhibition of human PC3 cells by MTT assay; format: functional; conditions: PC-3; how it was run: as §1
[8] = system: MCF7; assay: Reduction in Mnk1 protein expression in human MCF7 cells at 0.63 uM to 20 uM after 24 hrs by SDS-PAGE and Western blotting method; format: functional, cell-based
How it was run: (§2)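 Breast cancer cells in RPMI 1640 with 10% FBS treated 24 h at indicated concentrations, DMSO vehicle control; equal protein loaded on SDS–PAGE and immunoblotted for Mnk1, Mnk2, peIF4E, eIF4E and cleaved PARP; blots reprobed for GAPDH as loading control.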

[9] = system: MCF7; assay: Reduction in Mnk2 protein expression in human MCF7 cells at 0.63 uM to 20 uM after 24 hrs by SDS-PAGE and Western blotting method; format: functional, cell-based; how it was run: as §2
[10] = system: MCF7; assay: Reduction in peIF4E protein expression in human MCF7 cells at 0.63 uM to 20 uM after 24 hrs by SDS-PAGE and Western blotting method; format: functional, cell-based
How it was run: (§3)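 MCF-7, MDA-MB-231 and MDA-MB-468 cells, kept in RPMI 1640 with 10% FBS, were exposed for 24 h to a range of concentrations, with DMSO vehicle controls. Equal protein from lysates was separated by SDS–PAGE and probed for Mnk1, Mnk2, peIF4E, eIF4E and cPARP. GAPDH reprobing served as loading control.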

[11] = system: MDA-MB-231; assay: Reduction in Mnk1 protein expression in human MDA-MB-231 cells at 0.63 uM to 20 uM after 24 hrs by SDS-PAGE and Western blotting method; format: functional, cell-based; how it was run: as §2
[12] = system: MDA-MB-231; assay: Reduction in Mnk2 protein expression in human MDA-MB-231 cells at 0.63 uM to 20 uM after 24 hrs by SDS-PAGE and Western blotting method; format: functional, cell-based; how it was run: as §2
[13] = system: MDA-MB-231; assay: Reduction in peIF4E protein expression in human MDA-MB-231 cells at 0.63 uM to 20 uM after 24 hrs by SDS-PAGE and Western blotting method; format: functional, cell-based; how it was run: as §3
[14] = system: MDA-MB-468; assay: Reduction in Mnk1 protein expression in human MDA-MB-468 cells at 0.63 uM to 20 uM after 24 hrs by SDS-PAGE and Western blotting method; format: functional, cell-based; how it was run: as §2
[15] = system: MDA-MB-468; assay: Reduction in Mnk2 protein expression in human MDA-MB-468 cells at 0.63 uM to 20 uM after 24 hrs by SDS-PAGE and Western blotting method; format: functional, cell-based; how it was run: as §2
[16] = system: MDA-MB-468; assay: Reduction in peIF4E protein expression in human MDA-MB-468 cells at 0.63 uM to 20 uM after 24 hrs by SDS-PAGE and Western blotting method; format: functional, cell-based; how it was run: as §3
[17] = system: MDA-MB-468; assay: Effect on total eIF4E protein expression in human MDA-MB-468 cells at 0.63 uM to 20 uM after 24 hrs by SDS-PAGE and Western blotting method; format: functional, cell-based; how it was run: as §2
[18] = system: MDA-MB-231; assay: Effect on total eIF4E protein expression in human MDA-MB-231 cells at 0.63 uM to 20 uM after 24 hrs by SDS-PAGE and Western blotting method; format: functional, cell-based; how it was run: as §2
[19] = system: MCF7; assay: Effect on total eIF4E protein expression in human MCF7 cells at 0.63 uM to 20 uM after 24 hrs by SDS-PAGE and Western blotting method; format: functional, cell-based; how it was run: as §2
[20] = system: MDA-MB-468; assay: Induction of apoptosis in human MDA-MB-468 cells assessed as increase in c-PARP formation at 0.63 uM to 20 uM after 24 hrs by SDS-PAGE and Western blotting method; format: functional, cell-based; how it was run: as §2
[21] = system: MCF7; assay: Induction of apoptosis in human MCF7 cells assessed as increase in c-PARP formation at 0.63 uM to 20 uM after 24 hrs by SDS-PAGE and Western blotting method; format: functional, cell-based; how it was run: as §2
[22] = system: MDA-MB-231; assay: Induction of apoptosis in human MDA-MB-231 cells assessed as increase in c-PARP formation at 0.63 uM to 20 uM after 24 hrs by SDS-PAGE and Western blotting method; format: functional, cell-based; how it was run: as §2
[23] = system: LNCaP; assay: Reduction in fAR protein expression in human LNCAP cells at 0.6 uM to 20 uM after 24 hrs by SDS-PAGE and Western blotting method; format: functional, cell-based
How it was run: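 LNCaP cells were treated for 24 h across 0.6–20 μM, with vehicle (DMSO) controls. Equal protein from lysates was run on SDS–PAGE and immunoblotted for fAR, Mnk1/2, peIF4E, cyclin D1 and cleaved PARP. Blots were reprobed for β-actin as loading control.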

[24] = system: LNCaP; assay: Reduction in Mnk1 protein expression in human LNCAP cells at 0.6 uM to 20 uM after 24 hrs by SDS-PAGE and Western blotting method; format: functional, cell-based
How it was run: (§4)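 LNCaP cells (RPMI 1640, 10% FBS) exposed 24 h to 0.6–20 μM, DMSO vehicle control; equal protein on SDS–PAGE, immunoblotted for fAR, Mnk1/2, peIF4E, cyclin D1 and cleaved PARP; β-actin reprobe for loading.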

[25] = system: LNCaP; assay: Reduction in Mnk2 protein expression in human LNCAP cells at 0.6 uM to 20 uM after 24 hrs by SDS-PAGE and Western blotting method; format: functional, cell-based; how it was run: as §4
[26] = system: LNCaP; assay: Effect on total eIF4E protein expression in human LNCAP cells at 0.6 uM to 20 uM after 24 hrs by SDS-PAGE and Western blotting method; format: functional, cell-based
[27] = system: LNCaP; assay: Induction of apoptosis in human LNCAP cells assessed as reduction in cyclin D1 levels at 0.6 uM to 20 uM after 24 hrs by SDS-PAGE and Western blotting method; format: functional, cell-based; how it was run: as §4
[28] = system: PC-3; assay: Inhibition of cell migration of human PC3 cells at 5 uM after 24 hrs by wound healing assay; format: functional, cell-based
How it was run: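 Cells (5 × 10⁵ per well) grown to confluence, monolayer scratched at time zero, then exposed to 5 μM for 24 h; initial and final wounds photographed at 100×.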

[29] = system: LNCaP; assay: Induction of apoptosis in human LNCAP cells assessed as increase in c-PARP formation at 0.6 uM to 20 uM after 24 hrs by SDS-PAGE and Western blotting method; format: functional, cell-based; how it was run: as §4
[30] = molecular target: T1, Androgen receptor (Homo sapiens) (UniProt P10275); conditions: LNCaP, at 10 µM
T1 sequence (whole entry): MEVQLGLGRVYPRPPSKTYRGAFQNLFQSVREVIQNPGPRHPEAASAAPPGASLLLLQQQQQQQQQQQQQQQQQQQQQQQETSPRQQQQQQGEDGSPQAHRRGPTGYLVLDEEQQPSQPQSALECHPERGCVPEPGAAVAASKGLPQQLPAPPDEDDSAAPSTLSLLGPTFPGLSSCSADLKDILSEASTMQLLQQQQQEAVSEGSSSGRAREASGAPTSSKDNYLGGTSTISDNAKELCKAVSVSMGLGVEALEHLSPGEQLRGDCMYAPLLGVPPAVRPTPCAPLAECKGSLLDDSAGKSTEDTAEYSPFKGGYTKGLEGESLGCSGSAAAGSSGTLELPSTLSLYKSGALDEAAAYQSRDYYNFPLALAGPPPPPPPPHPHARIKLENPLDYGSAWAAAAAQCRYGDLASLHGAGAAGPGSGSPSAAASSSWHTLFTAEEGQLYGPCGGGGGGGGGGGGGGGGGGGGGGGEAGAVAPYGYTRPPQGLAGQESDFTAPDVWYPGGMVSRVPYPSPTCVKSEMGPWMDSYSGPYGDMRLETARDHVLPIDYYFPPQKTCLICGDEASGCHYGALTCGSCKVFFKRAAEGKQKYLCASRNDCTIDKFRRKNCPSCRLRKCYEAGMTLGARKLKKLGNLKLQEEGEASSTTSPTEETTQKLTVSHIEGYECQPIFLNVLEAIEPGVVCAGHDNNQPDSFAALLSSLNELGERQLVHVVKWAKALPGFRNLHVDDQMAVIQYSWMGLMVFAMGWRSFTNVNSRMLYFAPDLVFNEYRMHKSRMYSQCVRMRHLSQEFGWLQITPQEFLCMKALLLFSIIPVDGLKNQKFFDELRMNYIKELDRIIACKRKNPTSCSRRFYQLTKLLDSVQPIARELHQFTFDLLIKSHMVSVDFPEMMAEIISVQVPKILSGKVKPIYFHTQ

GI50 [1]: 1.9 µM
GI50 [2]: 2.88 µM
GI50 [3]: 13.5 µM
SMILES: CC1=C(/C=C/C(C)=C/C=C/C(C)=C\C(=O)NCCc2ccc(O)cc2)C(C)(C)CCC1n1ccnc1 (stereo not drawn)
GI50 [4]: 1.41 µM

GI50 [1]: 1.9 µM
GI50 [2]: 1.74 µM
GI50 [3]: 2.54 µM
GI50 [5]: 2.69 µM
inhibition [30]: Active
SMILES: CC1=C(/C=C/C(C)=C/C=C/C(C)=C\C(=O)Nc2ccccc2)C(C)(C)CCC1n1ccnc1 (stereo not drawn)
GI50 [4]: 1.73 µM
GI50 [6]: 1.28 µM
GI50 [7]: 8.91 µM
inhibition [8]: Dose-dependent effect
inhibition [9]: Dose-dependent effect
inhibition [10]: Dose-dependent effect
inhibition [11]: Dose-dependent effect
inhibition [12]: Dose-dependent effect
inhibition [13]: Dose-dependent effect
inhibition [14]: Dose-dependent effect
inhibition [15]: Dose-dependent effect
inhibition [16]: Dose-dependent effect
Activity [17]: inactive
Activity [18]: inactive
Activity [19]: inactive
Activity [20]: Dose-dependent effect
Activity [21]: Dose-dependent effect
Activity [22]: Dose-dependent effect
inhibition [23]: Dose-dependent effect
inhibition [24]: Dose-dependent effect
inhibition [25]: Dose-dependent effect
Activity [26]: inactive
Activity [27]: Active
inhibition [28]: Active
Activity [29]: Active

GI50 [1]: 9.77 µM
GI50 [2]: 5.88 µM
GI50 [3]: 7.24 µM
GI50 [5]: > 100 µM
SMILES: CC1=C(/C=C/C(C)=C/C=C/C(C)=C\C(=O)NCc2ccccc2)C(C)(C)CCC1n1ccnc1 (stereo not drawn)
GI50 [4]: 10.7 µM
GI50 [6]: > 100 µM
GI50 [7]: > 100 µM

GI50 [1]: 1.99 µM
GI50 [2]: 13.1 µM
GI50 [3]: 6.83 µM
GI50 [5]: 3.54 µM
SMILES: CC1=C(/C=C/C(C)=C/C=C/C(C)=C\C(=O)Nc2ccc(O)cc2)C(C)(C)CCC1n1ccnc1 (stereo not drawn)
GI50 [4]: 3.89 µM
GI50 [6]: 3.89 µM
GI50 [7]: 11.7 µM
